# Hsp70 activator – transcriptional activators of Hsp70; HeLa Hsp70 promoter luciferase reporter, luminescence; scaled: vehicle 0, proteasome-inhibitor control 100%; activation, % at 10 µM; AID 1203; 200,000 compounds, 0.04% hits;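 active = activation above the mean across all tested compounds plus 3 SD, cutoff set per campaign, cut at about 5.5% in these data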;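 also: 100% = MG132 at 30 µM as the positive control and 0% = DMSO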
# MDM2 E3 inh – blocks human Mdm2 ubiquitin ligase activity. Q00987. cell-based MDM2 ubiquitination luciferase reporter, 2 h; 0 = plate control, 100 = twice control, blank-subtracted. signal enhancement, % at 5 µM. 210,000 compounds, 0.11% hits. AID 1230;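 active = signal enhancement of 30% or more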;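 also: luminescence tracks abundance of the self-degrading MDM2-luciferase fusion protein; higher signal means inhibition of MDM2 E3 ligase activity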
# Target sequence (Q00987 whole entry, looked up, the tested form may be a part): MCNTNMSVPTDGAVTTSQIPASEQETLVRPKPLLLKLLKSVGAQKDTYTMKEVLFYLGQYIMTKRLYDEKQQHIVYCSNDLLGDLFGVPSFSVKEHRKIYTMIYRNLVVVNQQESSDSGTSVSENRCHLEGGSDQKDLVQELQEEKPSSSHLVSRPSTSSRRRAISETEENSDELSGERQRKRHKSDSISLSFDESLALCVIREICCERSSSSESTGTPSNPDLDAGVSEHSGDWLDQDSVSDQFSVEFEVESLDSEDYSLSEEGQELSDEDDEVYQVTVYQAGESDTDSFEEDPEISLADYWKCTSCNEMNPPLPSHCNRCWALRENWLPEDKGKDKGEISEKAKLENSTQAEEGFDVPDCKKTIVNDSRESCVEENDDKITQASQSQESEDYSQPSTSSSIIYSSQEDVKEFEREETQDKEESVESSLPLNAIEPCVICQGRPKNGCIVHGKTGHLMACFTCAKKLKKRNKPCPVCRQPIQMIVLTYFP
#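 Assay system: mammalian cells stably expressing self-ubiquitinating, self-degrading MDM2 E3–luciferase fusion. Quantity: 2000 cells in each well. Medium: DMEM culture medium. Compound dosing: single-point 5 µM. Timing: cell settling 4 h, compound treatment 2 h, both 37 °C. Technique: luciferase luminescence. Read-out basis: percent signal gain over controls, blank-subtracted. Benchmarks: plate controls and plate blanks.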
# Pf gamet viab – inhibitors of late stage P. falciparum gametocyte viability | P. falciparum stage V gametocytes, ATP luminescence, 24 h | inhibition, % at 10.9 µM | 150,000 compounds, 0.065% hits;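 active = inhibition above the mean plus 3 SD of compounds within the control limits, set per campaign, cut at about 38% in these data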;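 also: 0% = DMSO wells and 100% = medium only without gametocytes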
# Wee1 stabilizer – human Wee1 degradation inhibition, primary screen | P30291 | 220,000 compounds, 1.2% hits | HeLa Luc-Wee1K328M stability, luciferase luminescence; 100% = proteasome inhibitor MG132 effect | reporter increase, % at 5 µM;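 active = activation above the mean of all tested compounds plus 3 SD, set per screening run, cut at about 8.8% in these data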;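 also: cells exposed to compound for 20 h before luminescence read; 0% = DMSO alone and 100% = MG132 at 30 µM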
# Calpain2 inh – blocks pig calpain II enzyme activity; purified calpain II, fluorogenic peptide substrate, 30 min; AID 1236; inhibition, % at 16 µM; 220,000 compounds, 0.37% hits;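 active = inhibition above about 50%, limit read from the data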
# Wee1 stab conf – human Wee1 degradation inhibition, confirmation; shares compounds with Wee1 stabilizer; 1,100 compounds, 4% hits; HeLa Luc-Wee1K328M degradation, luminescence; vehicle 0%, proteasome-blocked wells 100%; activation, % at 5 µM; in the data active = activation above about 8.9%
# * hit, by the source's call; i = inactive; / = no result given. A selection: hits, their analogues and other compounds. The true share with any hit is near 1.5%.
SMILES,Hsp70 activator,MDM2 E3 inh,Pf gamet viab,Wee1 stabilizer,Calpain2 inh,Wee1 stab conf
O=[N+]([O-])c1cccc(-c2c(-c3ccccc3)ncc3ccc(F)cc23)c1,/,/,12.3,/,/,/
Cc1ccnc(N2C3CCC2CC(O)(c2ccccc2)C3)n1 (stereo not given),1.7,14.1,-15.7,12.3*,-37.1,0.4
C=CCN1C(=S)CC(c2ccccc2)=Nc2ccccc21,/,/,-3.0,/,/,/
Nc1c2c(nc3sc4c(c13)CCCC4)-c1ccccc1CC2,/,-30.6,-14.2,18.0*,5.2,1.2
COC(=O)c1ccc(NC(=O)CSc2ccccc2)cc1,0.0,-4.2,/,0.6,-3.4,/
CCOC(=O)C1(Cc2cccc(OC)c2)CCN(CC2CC=CCC2)CC1 (stereo not given),-0.1,-3.8,/,12.4*,-1.3,1.4
CCCCN1C(=O)NC(NC(=O)c2ccco2)(C(F)(F)F)C1=O (stereo not given),-0.3,0.9,-6.2,17.3*,-14.9,2.1
O=C(CCS(=O)(=O)c1ccccc1)Nc1ccc(N2CCOCC2)cc1,0.3,-15.2,-8.7,11.4*,-5.1,-2.3
CCSc1nnc(NC(=O)c2cc(C)nc3ccccc23)s1,-0.5,-0.4,4.3,11.0*,-2.7,1.6
O=C(CSc1nc(-c2ccco2)cc(C(F)(F)F)n1)N1CCSCC1,0.0,-6.1,/,12.2*,36.7,2.0
C=CC[C@H](CC(=O)OC(C)(C)C)C(=O)OC[C@H]1CCCN1C(=O)[C@H](CC=C)CC(=O)NCCO,/,/,-29.5,/,/,/
CC(C)(C)OC(=O)n1cc(CCO)c2ccccc21,/,/,-10.8,/,/,/
COC(=O)c1ccc(NC(=O)CSc2nnc(C(C)NC(=O)c3ccccc3Cl)n2C)cc1 (stereo not given),0.0,0.2,-26.5,21.8*,8.3,0.0
Cc1ccc2c3c(c(SCC(=O)Nc4nonc4C)nc2c1)CCCC3,-0.2,-11.8,-2.1,12.8*,-3.3,1.8
CCOc1ccc(-c2ccc(SCc3ccccn3)nn2)cc1,0.2,-6.3,-11.8,-0.9,-16.2,/
NS(=O)(=O)c1cccc(NC(=O)CSc2nc3ccc(Cl)cc3[nH]2)c1,-0.2,1.3,22.9,11.8*,-28.4,-3.3
COc1ccc(CNc2cc([N+](=O)[O-])ccc2OC)cc1,-0.2,-1.2,/,-1.9,3.9,/
CCCC(C)C(=O)OCC(=O)NCc1ccc(OC)c(OC)c1 (stereo not given),0.1,-6.4,-13.9,13.8*,-3.8,-1.9
Clc1cccc(Cl)c1-c1nnc2cccc(Cl)n12,-0.4,/,/,11.9*,-13.1,-0.9
COc1ccc(/C=C/C(=O)NC(=S)NNC(=O)c2cccnc2)cc1,-0.1,4.6,/,16.8*,-8.9,-2.1
CNC(=O)COc1ncnc2scc(-c3ccc(F)cc3)c12,-0.2,-11.0,/,11.7*,-13.0,1.5
CC(C)(C)NC(=O)C(Cc1ccccc1)NS(=O)(=O)c1ccc2c(c1)CCC(=O)N2 (stereo not given),-0.4,-6.6,/,2.5,15.4,/
CCc1ccc(/C=C2/SC(N3CCOCC3)=NC2=O)cc1,/,-9.9,14.8,0.7,8.2,/
O=C(CCn1c(=O)oc2ccccc21)NCCC1=CCCCC1,/,2.4,8.7,17.3*,8.1,-1.0
O=C(/C=C/c1ccc(Br)cc1)c1ccc(NC2=NCCCS2)cc1,0.0,-6.6,7.0,12.2*,-7.8,6.5
SMILES,Hsp70 activator,MDM2 E3 inh,Pf gamet viab,Wee1 stabilizer,Calpain2 inh,Wee1 stab conf
Cn1cccc1Cc1nnc(SCC(=O)N2CCOCC2)n1-c1ccc(F)cc1,-0.3,-2.4,/,-2.1,-15.9,/
Cc1noc(C)c1Cn1nc(C(=O)O)c2ccccc2c1=O,-0.2,-8.1,-15.4,11.9*,25.6,-0.6
CCOc1ccc(N2C(=O)CC(NCCc3ccc(S(N)(=O)=O)cc3)C2=O)cc1 (stereo not given),-0.7,1.6,/,-1.3,-24.1,/
N#Cc1c(NCc2ccccc2)ccnc1Cl,/,/,-2.8,/,/,/
O=C(COC(=O)c1ccccc1C(=O)OCC(=O)NCCc1c[nH]c2ccccc12)NCCc1c[nH]c2ccccc12,/,/,-3.8,/,/,/
CCOc1ccc(Cn2ccnc2)cc1[N+](=O)[O-],-0.4,-31.4,20.0,16.0*,25.7,-0.4
COc1ccc(CCN2C(=O)N(c3ccc(OC)cc3)C(=O)C2CC(=O)Nc2ccccc2)cc1 (stereo not given),-0.2,-1.9,-1.1,21.0*,13.0,2.5
COc1ccc(Cl)cc1NC(=O)C1CC(c2ccccc2O)=NO1 (stereo not given),/,/,-11.9,/,/,/
COC(=O)c1ccc(NC(=O)CSc2ccccn2)cc1,-0.2,-11.3,16.0,15.0*,-14.0,0.5
CNCC(O)COc1cccc(OC)c1 (stereo not given),-0.3,-12.0,0.2,10.9*,-0.2,-1.6
COc1cc(/C=N/NC(=O)c2ccc(CSc3nncn3C)cc2)cc(OC)c1O,-0.2,-2.7,14.3,11.4*,-21.9,-2.5
Cc1cccc2c(CC(=O)Nc3ccccc3)noc12,-0.2,-5.1,17.8,13.4*,-13.8,4.6
CCCn1c(C(O)c2cc(OC)c(OC)c(OC)c2)nc2ccccc21 (stereo not given),/,/,4.6,/,/,/
O=C(CCc1ccccc1)Nc1ccc(Cl)cn1,0.5,-0.7,/,5.3,6.0,/
CCOC(=O)CSc1nc(-c2ccncc2)ccc1C#N,0.2,-19.2,0.9,14.4*,-18.3,1.8
Cn1cccc1/C=C1\SC(=S)N(NC(=O)c2ccccc2Cl)C1=O,-0.2,4.0,/,-2.7,3.9,/
Cc1ccc(S(=O)OCC(=O)Nc2cc(Cl)ccc2N2CCOCC2)cc1 (stereo not given),-0.3,-6.5,-39.6,16.1*,-5.1,2.8
C=CCC[C@H](Cc1ccc(F)cc1)C(=O)OC[C@H](Cc1c[nH]c2ccccc12)NC(=O)[C@@H](CC=C)CC(=O)NCCO,/,/,0.0,/,/,/
COc1ccc(C(=O)NCCCn2ccnc2)cc1[N+](=O)[O-],/,/,-2.3,18.3*,-6.6,-0.6
CC1CCN(CC(=O)NC(=O)NCc2ccccc2)CC1,-0.4,7.6,3.6,1.0,1.3,/
Cc1ccccc1S(=O)(=O)N1CCN(C)CC1,/,/,-13.9,/,/,/
COc1ccc(NC(=O)Nc2ccc3c(c2)C(=O)N([C@@H](C)CO)C[C@@H](C)[C@@H](CN(C)S(=O)(=O)c2cccs2)O3)cc1,/,/,1.1,/,/,/
O=C(Nc1ccc(O)cc1)c1c(O)c2c([nH]c1=O)CCCC2,0.5,-5.7,/,13.8*,-51.3,5.8
CCNC(=O)COc1ncnc2scc(-c3ccc(F)cc3)c12,-0.4,-5.6,7.5,2.1,9.8,/
CC1CCCC(C)N1C(=O)Cn1nnc(-c2ccc([N+](=O)[O-])cc2)n1 (stereo not given),/,/,2.6,/,/,/
O=C(Nc1ccc(Cl)cc1)Nc1cccc2nsnc12,/,/,/,1.6,-71.2,/

# Bioassay records as filed in PubChem BioAssay.
